Published values collected from several papers.
Lines come from different studies, so protocols differ.

Structure (SMILES) | test | system | conditions | quantity | result
C=C(F)C(=O)N1CCN(c2nc(OC[C@@H]3CCCN3C)nc3c2CCN(c2cccc4cccc(Cl)c24)C3)C[C@@H]1CC#N |  | male Sprague-Dawley rat, plasma | intravenous, 5 mg/kg | clearance | 44 mL/min/kg
COc1ccccc1C(=O)/C=C/c1cn(Cc2cn(-c3ccnc4cc(Cl)ccc34)nn2)c2ccccc12 | haemolysis | human | 50 µM, 1 h, pH 7.4 | haemolysis | 1.7%
O=C(C=Cc1ccccc1)Nc1cc(-c2ccnc(N3CCC(O)CC3)c2)ccn1 |  | female Sprague-Dawley rat, plasma | intravenous, 5 mg/kg | clearance | 229 mL/min/kg
O=C1c2ccncc2C(=O)c2c1[nH]c1ccccc21 |  | rat, plasma | intravenous, 1 mg/kg, single dose | clearance | 13.1 mL/min
Nc1ccc(/C=C/C(=O)NCc2cc3cc(-c4ccc(C(=O)N5CCC(F)(F)CC5)cc4)cc(-c4ccc(F)cc4)c3o2)cn1 |  | rat, plasma | intravenous, 1 mg/kg | clearance | 0.169 mL/min/kg
CN1Cc2c(N)cccc2C(=O)N1C1CCC(=O)NC1=O (centres unmarked) |  | male Sprague-Dawley rat, plasma | intravenous, 1 mg/kg | clearance | 31.8 mL/min/kg
CC1(CN)CCN(c2cnc3c(Sc4ccncc4Cl)n[nH]c3n2)CC1 |  | male Sprague-Dawley rat, plasma | intravenous, 2 mg/kg | clearance | 223 mL/min/kg
O=C1CC[C@H](N2Cc3cc(N4CCN(CC5CCN(c6ccc([C@@H]7c8ccc(O)cc8CC[C@@H]7c7ccccc7)cc6)CC5)CC4)ccc3C2=O)C(=O)N1 |  | male Sprague-Dawley rat, plasma | intravenous, 5 mg/kg, fed | clearance | 15.4 mL/min/kg
